Series [1] has as its system SiHa. Briefly: Induction of apoptosis in human SiHa cells assessed as decrease in Bcl2 expression at 40 nM incubated for 48 hrs by Western blot analysis. It is filed as functional, cell-based. The procedure, abridged: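 Cancer cells were exposed to graded concentrations for 48 h, washed three times in PBS and lysed in RIPA buffer. Immunoblots were probed with anti-Rb, anti-phospho-Rb, anti-Ki67 and anti-Bcl-2, each at 1:1000. β-actin served as loading control.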
A general note: A western blot detects proteins with antibodies after separation by electrophoresis.

The nature of series [2]: Half life in Sprague-Dawley rat at 10 mg/kg, iv by HPLC-MS analysis. To be noted: in vivo. It is filed as ADME, organism-based. In outline: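 Rats fitted with jugular vein catheters for serial blood sampling. Compound dissolved in saline with 5% (v/v) DMSO and given as a single 10 mg/kg dose iv or po after an overnight fast, n = 5 per group. Plasma isolated at once and measured by HPLC with tandem MS detection. Parameters derived by noncompartmental fitting.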

Series [3] deals with Aurora kinase B (Homo sapiens) (UniProt Q96GD4). Kind of series: Inhibition of recombinant full length human Aurora-B at 1 uM using AKRRRLSSLRA as substrate incubated for 40 mins in presence of [gamma-33P]-ATP by scintillation counting method relative to control. The procedure, abridged:
(§1)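 Kinase panel profiling at 1 μM performed by Eurofins KinaseProfiler; percent inhibition reported as mean of two independent experiments.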

Series [4] has as its system Serine/threonine-protein kinase Chk2 (Homo sapiens), O96017 [R145W]. Briefly: Inhibition of recombinant human CHK2 R145W mutant (5 to end residues) at 1 uM using KKKVSRSGLYRSP as substrate incubated for 40 mins in presence of [gamma-33P]-ATP by scintillation counting method relative to control. In outline:
as §1

The target of series [5] is Casein kinase I isoform gamma-2 (Homo sapiens) (UniProt P78368). Kind of series: Inhibition of recombinant human CK1gamma2 (18 to end residues) at 1 uM using KRRRALS(p)VAS as substrate incubated for 40 mins in presence of [gamma-33P]-ATP by scintillation counting method relative to control. The procedure, abridged: as §1
Series [6] concerns Saccharomyces cerevisiae. Kind of series: Inhibition of recombinant fungi CK1 (2 to 298 residues) at 1 uM using KRRRALS(p)VAS as substrate incubated for 40 mins in presence of [gamma-33P]-ATP by scintillation counting method relative to control. In outline:
as §1

The target of series [7] is Serine/threonine-protein kinase DCLK2 (Homo sapiens) (UniProt Q8N568). Kind of series: Inhibition of recombinant human DCAMKL2 (376 to end residues) at 1 uM using KKLNRTLSFAEPG as substrate incubated for 40 mins in presence of [gamma-33P]-ATP by scintillation counting method relative to control. In outline: (§2)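 Tested at a single 1 uM in an outsourced commercial kinase-profiling panel, read as percent inhibition. Each value is the mean of two independent experiments.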

Series [8] concerns Epidermal growth factor receptor (Homo sapiens), P00533 [L858R]. Kind of series: Inhibition of recombinant human EGFR L858R mutant (696 to end residues) at 1 uM using poly(Glu, Tyr) 4:1 as substrate incubated for 40 mins in presence of [gamma-33P]-ATP by scintillation counting method relative to control. The procedure, abridged: as §1
Series [9] concerns the target Ephrin type-B receptor 1 (Homo sapiens) (UniProt P54762). Briefly: Inhibition of recombinant human EPhB1 (564 to end residues) at 1 uM using KVEKIGEGTYGVVYK as substrate incubated for 40 mins in presence of [gamma-33P]-ATP by scintillation counting method relative to control.
Series [10] has as its target Ribosomal protein S6 kinase alpha-4 (Homo sapiens) (UniProt O75676). Briefly: Inhibition of recombinant human MSK2 (2 to end residues) at 1 uM using GRPRTSSFAEGKK as substrate incubated for 40 mins in presence of [gamma-33P]-ATP by scintillation counting method relative to control.
Series [11] has as its target Serine/threonine-protein kinase D2 (Homo sapiens) (UniProt Q9BZL6). Briefly: Inhibition of recombinant human full length PKD2 at 1 uM using KKLNRTLSVA as substrate incubated for 40 mins in presence of [gamma-33P]-ATP by scintillation counting method relative to control.
In series [12] the target is MAP kinase-activated protein kinase 5 (Homo sapiens) (UniProt Q8IW41). Kind of series: Inhibition of recombinant human full length PRAK at 1 uM using KKLRRTLSVA as substrate incubated for 40 mins in presence of [gamma-33P]-ATP by scintillation counting method relative to control.
In series [13] the target is Serine/threonine-protein kinase SIK2 (Homo sapiens) (UniProt Q9H0K1). Kind of series: Inhibition of recombinant human SIK2 (1 to 276 residues) at 1 uM using KKKVSRSGLYRSPSMPENLNRPR as substrate incubated for 40 mins in presence of [gamma-33P]-ATP by scintillation counting method relative to control.
The target of series [14] is Serine/threonine-protein kinase PLK2 (Homo sapiens) (UniProt Q9NYY3). Kind of series: Inhibition of recombinant human SNK (65 to 409 residues) at 1 uM using casein as substrate incubated for 40 mins in presence of [gamma-33P]-ATP by scintillation counting method relative to control.
Series [15] concerns the target SNF-related serine/threonine-protein kinase (Homo sapiens) (UniProt Q9NRH2). Briefly: Inhibition of recombinant human SNRK (1 to 505 residues) at 1 uM using KKLRRTLSFAEPG as substrate incubated for 40 mins in presence of [gamma-33P]-ATP by scintillation counting method relative to control. The procedure, abridged: as §2
In series [16] the target is Serine/threonine-protein kinase TBK1 (Homo sapiens) (UniProt Q9UHD2). Briefly: Inhibition of recombinant human full length TBK1 at 1 uM using KRRRALS(p)VASLPGL as substrate incubated for 40 mins in presence of [gamma-33P]-ATP by scintillation counting method relative to control.
Series [17] concerns the target Tau-tubulin kinase 1 (Homo sapiens) (UniProt Q5TCY1). Briefly: Inhibition of recombinant human TTBK1 (1 to 479 residues) at 1 uM using casein as substrate incubated for 40 mins in presence of [gamma-33P]-ATP by scintillation counting method relative to control. The procedure, abridged: as §2
Series [18] concerns the target Tyrosine-protein kinase Yes (Homo sapiens) (UniProt P07947). Briefly: Inhibition of recombinant human full length YES at 1 uM using poly(Glu, Tyr) 4:1 as substrate incubated for 40 mins in presence of [gamma-33P]-ATP by scintillation counting method relative to control.
The test system of series [19] is PI3-kinase p110-alpha/p85-alpha (Homo sapiens), P27986+P42336 [E545K]. Kind of series: Inhibition of recombinant human full length PI3K p110alpha/p85alpha E545K mutant at 1 uM using phosphatidylinositol 4,5-bisphosphate as substrate incubated for 40 mins in presence of [gamma-33P]-ATP by scintillation counting method relative to control. The series is classed as protein-complex assay.

The nature of series [20]: Toxicity in NOD/SCID BALB/c mouse xenografted with human SiHa cells assessed as effect on blood parameter by measuring platelet content at 40 mg/kg, po administered once two days for 4 times by hematology analyzer. The series is classed as organism-based. The conditions noted are these: in vivo. For orientation: In xenograft studies the graft and the host belong to different species.

The nature of series [21]: Toxicity in BALB/c mouse assessed as toxic effects in spleen at 40 mg/kg, po administered for 48 hrs by hematoxylin and eosin staining method. To be noted: in vivo.
Series [22] in a line: Toxicity in BALB/c mouse assessed as effect on blood parameter by measuring lymphocytes content at 40 mg/kg, po administered once two days for 4 times by hematology analyzer. The conditions noted are these: in vivo.

Calls of active or inactive are those of the source.

Chain of Serine/threonine-protein kinase TBK1 (Homo sapiens) (Q9UHD2 whole entry, the tested form may be a part): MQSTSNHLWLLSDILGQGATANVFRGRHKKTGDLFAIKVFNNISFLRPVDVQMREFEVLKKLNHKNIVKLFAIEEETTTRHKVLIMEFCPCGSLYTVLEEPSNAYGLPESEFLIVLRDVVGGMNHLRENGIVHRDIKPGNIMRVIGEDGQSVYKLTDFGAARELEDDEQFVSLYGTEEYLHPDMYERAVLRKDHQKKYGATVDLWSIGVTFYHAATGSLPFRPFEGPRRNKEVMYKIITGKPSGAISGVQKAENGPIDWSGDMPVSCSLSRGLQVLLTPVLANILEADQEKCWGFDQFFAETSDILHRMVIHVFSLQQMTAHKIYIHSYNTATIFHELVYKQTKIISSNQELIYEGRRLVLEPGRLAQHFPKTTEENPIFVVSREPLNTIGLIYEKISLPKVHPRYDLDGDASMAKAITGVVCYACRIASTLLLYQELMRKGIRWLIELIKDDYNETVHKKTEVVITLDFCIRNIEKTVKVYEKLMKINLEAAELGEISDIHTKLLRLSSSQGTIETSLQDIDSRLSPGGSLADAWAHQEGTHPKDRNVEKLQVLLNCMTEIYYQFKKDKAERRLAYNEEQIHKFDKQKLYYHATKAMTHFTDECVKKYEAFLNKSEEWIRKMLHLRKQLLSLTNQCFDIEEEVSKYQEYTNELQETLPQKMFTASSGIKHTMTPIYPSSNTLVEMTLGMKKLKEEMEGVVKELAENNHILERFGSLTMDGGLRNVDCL
Chain of Ribosomal protein S6 kinase alpha-4 (Homo sapiens) (O75676 whole entry, looked up): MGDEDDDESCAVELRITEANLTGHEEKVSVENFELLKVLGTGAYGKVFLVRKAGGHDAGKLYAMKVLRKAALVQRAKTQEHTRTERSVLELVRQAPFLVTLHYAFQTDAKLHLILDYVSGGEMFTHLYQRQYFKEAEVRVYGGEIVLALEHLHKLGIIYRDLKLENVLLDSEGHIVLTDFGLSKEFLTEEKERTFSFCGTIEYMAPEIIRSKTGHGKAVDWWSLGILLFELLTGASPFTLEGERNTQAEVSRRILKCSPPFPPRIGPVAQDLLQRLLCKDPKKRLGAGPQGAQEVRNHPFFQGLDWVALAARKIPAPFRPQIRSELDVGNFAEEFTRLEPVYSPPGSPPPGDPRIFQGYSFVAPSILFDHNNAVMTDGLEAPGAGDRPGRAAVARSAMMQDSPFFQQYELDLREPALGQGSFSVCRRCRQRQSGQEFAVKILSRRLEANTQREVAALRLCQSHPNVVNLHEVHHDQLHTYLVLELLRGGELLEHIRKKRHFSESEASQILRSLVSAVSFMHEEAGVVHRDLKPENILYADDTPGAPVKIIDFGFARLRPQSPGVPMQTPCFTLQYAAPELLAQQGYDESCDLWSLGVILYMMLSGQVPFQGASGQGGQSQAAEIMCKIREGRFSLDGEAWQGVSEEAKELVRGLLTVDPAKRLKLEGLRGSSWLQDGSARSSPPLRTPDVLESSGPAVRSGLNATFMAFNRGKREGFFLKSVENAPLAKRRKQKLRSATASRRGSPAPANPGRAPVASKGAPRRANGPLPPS
Chain of Tyrosine-protein kinase Yes (Homo sapiens) (P07947 2-543 limits assumed): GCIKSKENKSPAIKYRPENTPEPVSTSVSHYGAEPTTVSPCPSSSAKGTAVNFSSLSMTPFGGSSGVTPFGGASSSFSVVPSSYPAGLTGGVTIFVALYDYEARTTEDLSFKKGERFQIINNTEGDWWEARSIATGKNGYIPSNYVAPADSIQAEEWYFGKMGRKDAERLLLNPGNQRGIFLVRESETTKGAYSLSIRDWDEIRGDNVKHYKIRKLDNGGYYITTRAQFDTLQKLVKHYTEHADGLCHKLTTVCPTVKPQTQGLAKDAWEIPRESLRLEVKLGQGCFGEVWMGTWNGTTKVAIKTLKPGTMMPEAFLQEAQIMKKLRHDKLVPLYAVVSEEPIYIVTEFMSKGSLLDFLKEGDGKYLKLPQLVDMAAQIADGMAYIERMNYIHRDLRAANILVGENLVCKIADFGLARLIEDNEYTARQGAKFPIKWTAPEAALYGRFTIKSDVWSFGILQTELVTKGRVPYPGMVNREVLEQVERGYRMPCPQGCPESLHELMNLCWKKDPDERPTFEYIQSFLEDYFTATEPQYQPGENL
Chain of Serine/threonine-protein kinase SIK2 (Homo sapiens) (Q9H0K1 whole entry, looked up, the tested form may be a part): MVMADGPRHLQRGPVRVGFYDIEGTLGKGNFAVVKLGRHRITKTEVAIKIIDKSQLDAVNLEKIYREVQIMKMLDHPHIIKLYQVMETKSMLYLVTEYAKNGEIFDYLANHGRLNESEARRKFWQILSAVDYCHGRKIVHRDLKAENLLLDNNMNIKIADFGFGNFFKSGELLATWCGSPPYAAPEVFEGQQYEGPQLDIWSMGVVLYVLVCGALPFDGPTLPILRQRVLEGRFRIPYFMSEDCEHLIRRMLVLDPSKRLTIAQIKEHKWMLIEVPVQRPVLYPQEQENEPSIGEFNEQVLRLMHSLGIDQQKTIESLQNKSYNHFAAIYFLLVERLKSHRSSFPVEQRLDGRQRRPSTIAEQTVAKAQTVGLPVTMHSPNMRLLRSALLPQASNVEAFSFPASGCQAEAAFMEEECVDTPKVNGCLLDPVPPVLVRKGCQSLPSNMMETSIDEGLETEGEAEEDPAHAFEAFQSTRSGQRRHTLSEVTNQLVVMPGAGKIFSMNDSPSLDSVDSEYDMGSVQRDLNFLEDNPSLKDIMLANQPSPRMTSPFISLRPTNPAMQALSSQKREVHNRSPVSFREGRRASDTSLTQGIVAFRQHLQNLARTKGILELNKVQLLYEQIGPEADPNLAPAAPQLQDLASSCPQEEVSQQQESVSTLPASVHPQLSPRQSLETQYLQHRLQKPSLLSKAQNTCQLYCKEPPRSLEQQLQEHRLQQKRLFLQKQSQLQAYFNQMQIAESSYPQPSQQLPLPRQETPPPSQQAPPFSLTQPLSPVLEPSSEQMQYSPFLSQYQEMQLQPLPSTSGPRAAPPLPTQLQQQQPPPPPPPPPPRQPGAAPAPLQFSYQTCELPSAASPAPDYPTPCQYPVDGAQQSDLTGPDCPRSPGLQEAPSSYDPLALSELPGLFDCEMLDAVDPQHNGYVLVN
Chain of Aurora kinase B (Homo sapiens) (Q96GD4 whole entry): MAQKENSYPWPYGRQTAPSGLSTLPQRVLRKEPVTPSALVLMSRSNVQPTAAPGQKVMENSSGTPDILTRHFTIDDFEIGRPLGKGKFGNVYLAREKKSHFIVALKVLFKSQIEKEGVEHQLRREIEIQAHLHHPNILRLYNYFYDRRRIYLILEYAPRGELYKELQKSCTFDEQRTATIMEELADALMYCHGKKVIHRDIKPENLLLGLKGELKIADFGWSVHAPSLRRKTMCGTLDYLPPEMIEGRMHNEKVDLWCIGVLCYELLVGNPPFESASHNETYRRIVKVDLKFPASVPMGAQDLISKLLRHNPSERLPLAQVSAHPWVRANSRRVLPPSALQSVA
Chain of Serine/threonine-protein kinase PLK2 (Homo sapiens) (Q9NYY3 whole entry, looked up, the tested form may be a part): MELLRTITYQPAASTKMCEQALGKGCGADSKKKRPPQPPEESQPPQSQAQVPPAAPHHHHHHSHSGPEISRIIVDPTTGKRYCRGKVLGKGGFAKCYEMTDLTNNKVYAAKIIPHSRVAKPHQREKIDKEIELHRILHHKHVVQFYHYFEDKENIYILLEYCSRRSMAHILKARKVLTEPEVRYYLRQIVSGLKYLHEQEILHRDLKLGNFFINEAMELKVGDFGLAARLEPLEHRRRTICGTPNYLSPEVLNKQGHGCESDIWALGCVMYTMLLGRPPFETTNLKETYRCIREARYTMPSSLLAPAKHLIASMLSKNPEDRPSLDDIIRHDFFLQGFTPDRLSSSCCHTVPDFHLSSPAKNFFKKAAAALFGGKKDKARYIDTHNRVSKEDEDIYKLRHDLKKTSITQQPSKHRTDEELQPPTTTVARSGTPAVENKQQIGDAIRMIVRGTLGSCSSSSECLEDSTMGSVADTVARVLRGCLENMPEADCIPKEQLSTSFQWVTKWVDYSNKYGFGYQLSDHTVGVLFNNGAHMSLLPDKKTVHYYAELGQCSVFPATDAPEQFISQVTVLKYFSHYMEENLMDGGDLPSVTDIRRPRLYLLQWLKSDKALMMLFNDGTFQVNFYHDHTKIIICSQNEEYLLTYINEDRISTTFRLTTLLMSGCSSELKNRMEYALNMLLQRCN
Chain of MAP kinase-activated protein kinase 5 (Homo sapiens) (Q8IW41 whole entry, the tested form may be a part): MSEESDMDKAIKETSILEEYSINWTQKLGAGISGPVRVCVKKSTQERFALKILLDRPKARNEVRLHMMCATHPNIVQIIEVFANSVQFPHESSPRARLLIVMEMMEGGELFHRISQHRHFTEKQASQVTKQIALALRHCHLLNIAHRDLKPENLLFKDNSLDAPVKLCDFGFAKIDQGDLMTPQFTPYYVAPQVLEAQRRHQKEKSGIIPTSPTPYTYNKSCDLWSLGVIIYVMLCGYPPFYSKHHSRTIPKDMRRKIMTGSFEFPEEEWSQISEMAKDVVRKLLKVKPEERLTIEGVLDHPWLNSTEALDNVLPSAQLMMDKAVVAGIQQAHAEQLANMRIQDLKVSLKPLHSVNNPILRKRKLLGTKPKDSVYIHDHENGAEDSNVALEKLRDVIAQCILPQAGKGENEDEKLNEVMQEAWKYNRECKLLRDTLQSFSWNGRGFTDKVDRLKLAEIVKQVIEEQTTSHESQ
Chain of Serine/threonine-protein kinase Chk2 (Homo sapiens), O96017 [R145W] (O96017 whole entry R145W): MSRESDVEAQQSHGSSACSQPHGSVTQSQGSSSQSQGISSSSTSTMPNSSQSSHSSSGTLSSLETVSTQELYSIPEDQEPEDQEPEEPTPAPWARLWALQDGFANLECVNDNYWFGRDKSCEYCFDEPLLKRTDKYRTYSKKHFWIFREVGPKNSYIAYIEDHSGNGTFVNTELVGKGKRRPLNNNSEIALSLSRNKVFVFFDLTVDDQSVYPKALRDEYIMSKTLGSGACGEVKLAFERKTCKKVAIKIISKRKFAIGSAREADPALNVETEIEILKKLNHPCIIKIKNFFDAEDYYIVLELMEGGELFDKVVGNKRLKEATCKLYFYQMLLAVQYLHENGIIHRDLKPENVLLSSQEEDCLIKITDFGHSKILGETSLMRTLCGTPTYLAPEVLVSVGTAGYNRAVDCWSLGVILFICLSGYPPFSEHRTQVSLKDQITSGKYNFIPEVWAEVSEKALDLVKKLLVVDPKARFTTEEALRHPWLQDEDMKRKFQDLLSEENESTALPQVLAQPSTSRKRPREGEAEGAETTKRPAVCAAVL

As for `COc1cc2nccc(Oc3ccc(NC(=O)C4(C(=O)Nc5ccc(F)cc5)CC4)cc3)c2cc1OC` [CABOZANTINIB], in series [1], the outcome was Active.

On to `Cc1ccc(NC(=O)C2(C(=O)Nc3ccc(Nc4ncc(F)c(-c5cc(F)c6nc(C)n(C(C)C)c6c5)n4)cc3)CC2)cc1`, for which the half-life – broadly, the time needed for the level to fall by half in the phase considered – in series [2] is 2 h. Besides, the inhibition (commonly how much of the control response was suppressed) in series [3] was 64%; in [4] it was 28%; in series [5], 49%; in series [6] it was 48%; in [7], 0%; in series [8], 35%. Moreover, the inhibition in series [9] was 66%; in [10], 78%; in series [11] it was 17%; in series [12], 1%; in series [13], 43%; in series [14] it was 47%. Moreover, the inhibition in series [15] came out at 0%; in [16], 9%; in series [17], 0%; in series [18] it was 31%; in series [19] it was 2%. In addition, the Activity result in [20], in series [21] and in series [22] was “Non-Toxic” each time.

Source of the values: ChEMBL document CHEMBL4406821, “Novel dual inhibitors targeting CDK4 and VEGFR2 synergistically suppressed cancer progression and angiogenesis” (Eur J Med Chem, 2019).
